# Measurements published in ChEMBL document CHEMBL1145983, “Novel indolyl aryl sulfones active against HIV-1 carrying NNRTI resistance mutations: synthesis and SAR studies” (J Med Chem, 2003).
# Experiments:
# MT4 = test: Cytotoxicity, reducing the vaiability of mock-infected cells; format: functional; conditions: Homo sapiens
# [1] = tested on: Human immunodeficiency virus 1; test: Anti-HIV activity protecting MT-4 cells from HIV-1 induced cytopathogenicity; format: functional, organism-based; conditions: Human immunodeficiency virus 1, MT4
# [2] = tested on: Human immunodeficiency virus 1; test: Selectivity ratio of CC50/EC50; format: functional
# In short: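 Ratio of CC50 (MTT viability of mock-infected MT-4 cells) to EC50 (MTT-based 50% protection of HIV-1-infected MT-4 cells from cytopathicity), both determined in parallel.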
# MT-4 (Homo sapiens) = test: Anti-HIV activity to protect MT-4 cells from cytopathogenicity induced by HIV-1 K103N-Y181C (MTT method)
# C8166 = test: Anti-HIV activity to reduce the amount of p24 in WT IIIB infected C8166 cells; format: functional, cell-based; conditions: Homo sapiens
# In short: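 HIV-1 IIIB came from supernatants of persistently infected H9/IIIB cells; stock 4.5 × 10^6 CCID50/mL. Acutely infected C8166 cells (1 × 10^4/well) were incubated at 37 °C with or without compound dilutions. p24 was measured by immunoenzymatic kit. Value is the concentration reducing p24 by 90%; mean of three experiments.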
# [3] = biological target: Human immunodeficiency virus type 1 reverse transcriptase (Human immunodeficiency virus 1, UniProt Q72547, K103N); test: Activity to inhibit HIV-1 Reverse transcriptase activity in K103N
# In short: (§1)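 Purified recombinant RT (wt or K103N mutant) assayed for RNA-dependent DNA polymerase activity. Buffer: 50 mM Tris-HCl pH 7.8, 80 mM KCl, 6 mM MgCl2, 1 mM DTT, 0.1 mg/mL BSA. Template:primer was poly(rC)-oligo(dG)12-18 at 0.5 OD260 unit/mL, with [3H]dGTP. Incubated 30 min at 37 °C; acid-insoluble radioactivity counted on glass-fibre filters. IC50 reported as mean of two experiments.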
# [4] = biological target: Human immunodeficiency virus type 1 reverse transcriptase (Human immunodeficiency virus 1, UniProt Q72547); test: Activity to inhibit HIV-1 Reverse transcriptase activity in WT IIIB; in short: as §1
SMILES,CC50 (MT4) [µM],EC50 [1] [µM],Selectivity index [2],EC50 (MT-4 (Homo sapiens)) [µM],EC90 (C8166) [µM],IC50 [3] [µM],IC50 [4] [µM]
NC(=O)c1[nH]c2ccccc2c1S(=O)(=O)c1cc(Cl)ccc1N,3.5,0.3,11.7,,,,
Cc1cc(C)cc(Sc2c(C(N)=O)[nH]c3ccc(Cl)cc23)c1,0.7,0.006,117,,,,
NNC(=O)c1[nH]c2ccc(Cl)cc2c1Sc1ccccc1,44,0.5,88,,,,
CC(C)OC(=O)c1cn(S(=O)(=O)c2ccccc2)c2ccccc12,54,> 54,,,,,
NNC(=O)c1[nH]c2ccc(Cl)cc2c1S(=O)(=O)c1ccccc1,> 200,0.01,>20000,,,,
CCOC(=O)c1cc2cc(Cl)ccc2n1S(=O)(=O)c1cc(Cl)ccc1[N+](=O)[O-],31,> 31,,,,,
NC(=O)c1[nH]c2ccc(Cl)cc2c1Sc1ccccc1,9,0.02,450,,,,
NNC(=O)c1[nH]c2ccc(Cl)cc2c1S(=O)(=O)c1cc(Cl)ccc1N,19,0.3,63,,,,
NNC(=O)c1cc2ccccc2n1S(=O)(=O)c1ccccc1,> 200,> 200,,,,,
CC(C)(C)c1ccc(Sc2c(C(N)=O)[nH]c3ccc(Cl)cc23)cc1,45,8,6,,,,
CC(C)OC(=O)c1cn(S(=O)(=O)c2ccccc2)c2ccc(Cl)cc12,> 200,> 200,,,,,
NC(=O)c1cc2ccccc2n1S(=O)(=O)c1ccccc1,> 200,15,,,,,
CCOC(=O)c1cn(S(=O)(=O)c2ccccc2)c2ccc(Cl)cc12,42,> 42,,,,,
CCOC(=O)c1[nH]c2ccc(Cl)cc2c1Sc1ccccc1N,> 200,2.3,>87,,,,
NNC(=O)c1[nH]c2ccc(Cl)cc2c1S(=O)(=O)c1ccc(Cl)cc1,> 200,0.2,>1000,,,,
O=S(=O)(c1ccccc1)n1ccc2cc(Cl)ccc21,75,> 75,,,,,
NC(=O)c1[nH]c2ccc(Cl)cc2c1Sc1cc(Cl)ccc1N,33,1.6,20,,,,
NNC(=O)c1[nH]c2ccc(Cl)cc2c1Sc1cc(Cl)ccc1N,13,> 13,,,,,
Cc1cc(C)cc(S(=O)(=O)c2c(C(N)=O)[nH]c3ccc(Br)cc23)c1,18,0.002,9000,,,,
NC(=O)c1[nH]c2ccc(Cl)cc2c1Sc1ccc(F)cc1,13,1.4,9,,,,
Cc1ccccc1Sc1c(C(N)=O)[nH]c2ccc(Cl)cc12,26,0.3,87,,,,
Cc1ccc(S(=O)(=O)c2c(C(=O)NN)[nH]c3ccc(Cl)cc23)cc1,> 200,0.05,>4000,,,,

SMILES,CC50 (MT4) [µM],EC50 [1] [µM],Selectivity index [2],EC50 (MT-4 (Homo sapiens)) [µM],EC90 (C8166) [µM],IC50 [3] [µM],IC50 [4] [µM]
Cc1ccc(S(=O)(=O)c2c(C(N)=O)[nH]c3ccc(Cl)cc23)c(C)c1,37,0.004,9250,10,,,
CCOC(=O)c1cc2cc(Cl)ccc2n1S(=O)(=O)c1ccc(Cl)cc1,> 200,> 200,,,,,
CCOC(=O)c1[nH]c2ccccc2c1Sc1cc(Cl)ccc1N,> 200,> 200,,,,,
NC(=O)c1[nH]c2ccc(Cl)cc2c1S(=O)(=O)c1ccc(Cl)cc1,> 200,0.011,>18182,,,,
NC(=O)c1[nH]c2ccc(Cl)cc2c1S(=O)(=O)c1cc(Cl)ccc1N,4.6,0.04,115,,,,
NC(=O)c1cn(S(=O)(=O)c2ccccc2)c2ccccc12,32,> 32,,,,,
CCOC(=O)c1[nH]c2ccc(Cl)cc2c1Sc1cc(Cl)ccc1N,> 200,2.5,>80,,,,
CCOC(=O)c1cc2ccccc2n1S(=O)(=O)c1cc(Cl)ccc1N,50,1.8,28,,,,
CCOC(=O)c1cn(S(=O)(=O)c2ccccc2)c2ccccc12,32,> 32,,,,,
NNC(=O)c1[nH]c2ccc(Cl)cc2c1Sc1ccc(Cl)cc1,30,10,3,,,,
NC(=O)c1[nH]c2ccc(Cl)cc2c1Sc1ccc(Cl)cc1,13,3.1,4,,,,
NC(=O)c1cc2cc(Cl)ccc2n1S(=O)(=O)c1ccccc1,> 200,66,>3,,,,
CCOC(=O)c1[nH]c2ccc(Cl)cc2c1S(=O)(=O)c1cc(Cl)ccc1N,> 200,1.9,105,,,,
Cc1ccc(Sc2c(C(=O)NN)[nH]c3ccc(Cl)cc23)cc1,129,1.5,86,,,,
CC(C)c1ccc(S(=O)(=O)c2c(C(N)=O)[nH]c3ccc(Cl)cc23)cc1,> 200,0.08,>2500,,,,
NC(=O)c1[nH]c2ccccc2c1Sc1ccccc1,14,1.4,10,,,,
CCOC(=O)c1cc2ccccc2n1S(=O)(=O)c1cc(Cl)ccc1[N+](=O)[O-],> 100,> 100,,,,,
CC(=O)c1ccc2[nH]c(C(N)=O)c(S(=O)(=O)c3cc(C)cc(C)c3)c2c1,> 200,0.015,> 13300,,,,
NNC(=O)c1[nH]c2ccc(Cl)cc2c1Sc1ccc(F)cc1,66,5,13,,,,
CCOC(=O)c1[nH]c2ccccc2c1Sc1ccccc1,> 200,> 200,,,,,
CCOC(=O)c1cc2ccccc2n1S(=O)(=O)c1ccccc1,> 200,> 200,,,,,
NC(=O)c1[nH]c2ccc(Cl)cc2c1Sc1c(Cl)cccc1Cl,61,1.2,51,,,,

SMILES,CC50 (MT4) [µM],EC50 [1] [µM],Selectivity index [2],EC50 (MT-4 (Homo sapiens)) [µM],EC90 (C8166) [µM],IC50 [3] [µM],IC50 [4] [µM]
O=S(=O)(c1ccccc1)n1ccc2ccccc21,150,> 150,,,,,
NNC(=O)c1[nH]c2ccc(Cl)cc2c1S(=O)(=O)c1ccc(F)cc1,44,0.3,147,,,,
CCOC(=O)c1cc2cc(Cl)ccc2n1S(=O)(=O)c1ccccc1,> 200,> 200,,,,,
Cc1cc(C)cc(S(=O)(=O)c2c(C(N)=O)[nH]c3ccc(Cl)cc23)c1,15,0.004,3750,0.65,0.002,> 5,0.031
CC(C)c1ccc(Sc2c(C(N)=O)[nH]c3ccc(Cl)cc23)cc1,52,1.9,27,,,,
Cc1cc(C)cc(S(=O)(=O)c2c(C(=O)NN)[nH]c3ccc(Cl)cc23)c1,> 200,0.1,>2000,,,,
NC(=O)c1[nH]c2ccccc2c1S(=O)(=O)c1ccccc1,> 200,0.18,> 1110,,,,
NC(=O)c1[nH]c2ccc(Cl)cc2c1S(=O)(=O)c1ccc(F)cc1,17,0.014,1214,,,,
NNC(=O)c1[nH]c2ccccc2c1S(=O)(=O)c1ccccc1,133,0.5,266,,,,
CCOC(=O)c1cc2cc(Cl)ccc2n1S(=O)(=O)c1cc(Cl)ccc1N,39,8.3,4.7,,,,
CCOC(=O)c1[nH]c2ccccc2c1S(=O)(=O)c1cc(Cl)ccc1N,> 200,2.5,>91,,,,
CCOC(=O)c1cc2ccccc2n1S(=O)(=O)c1ccccc1[N+](=O)[O-],> 200,> 200,,,,,
NC(=O)c1cn(S(=O)(=O)c2ccccc2)c2ccc(Cl)cc12,200,> 200,,,,,
CC(C)(C)c1ccc(S(=O)(=O)c2c(C(N)=O)[nH]c3ccc(Cl)cc23)cc1,26,0.13,200,,,,
CCOC(=O)c1[nH]c2ccc(Cl)cc2c1S(=O)(=O)c1ccccc1N,> 200,> 200,,,,,
Cc1cc(C)cc(S(=O)(=O)c2c(C(N)=O)[nH]c3ccc(C(C)O)cc23)c1 (stereo unspecified),> 200,0.025,>8000,,,,
NC(=O)c1[nH]c2ccccc2c1Sc1cc(Cl)ccc1N,20,9,2.2,,,,
Cc1ccc(Sc2c(C(N)=O)[nH]c3ccc(Cl)cc23)cc1,0.45,> 0.45,,,,,
NC(=O)c1[nH]c2ccc(Cl)cc2c1S(=O)(=O)c1c(Cl)cccc1Cl,40,0.1,400,,,,
CCOC(=O)c1[nH]c2ccccc2c1S(=O)(=O)c1ccccc1,157,3.7,42,,,,
